Reference: ChEMBL document CHEMBL2010644, “Evaluation and discovery of novel synthetic chalcone derivatives as anti-inflammatory agents” (J Med Chem, 2011)
The source made the active and inactive calls. The rule behind the calls is not given here.

Tests used:
Mus musculus [1] = species on record: Mus musculus; test: Inhibition of LPS-induced ERK phosphorylation in ICR mouse primary peritoneal macrophages at 10 uM incubated for 2 hrs prior to LPS-challenge measured after 1 hr by Western blot analysis
Summary of the method: (§1)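 Cells pretreated 2 h with DMSO or compound (10 μM in the single-concentration set; 2.5, 5.0, 10, 20 μM in the dose series), then LPS 0.5 μg/mL for 1 h. p-ERK, ERK, p-p38 and p38 detected by Western blot with actin loading control; optical density ratio reported. Mean ± SE, three independent experiments.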

Mus musculus [2] = test: Toxicity in C57BL/6 mouse assessed as weight loss at 15 mg/kg, iv after 60 hrs; assay type: organism-based; parameters: dose 15 mg/kg, route intravenous; details: in vivo
Summary of the method: (§2)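 Male B6 mice (18−22 g) given compound at 15 mg/kg iv (2 mg/mL in macrogol 15 hydroxystearate 5−10% ± MCT 0.5−2%, 200 μL). LPS 20 mg/kg iv followed 15 min later. Vehicle controls received 10% solubilizer/2% MCT. Body weight recorded every 12 h for 7 days; n = 10 per group.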

[3] = biological target: T1, MAP kinase p38 (Mus musculus) (UniProt P47811+O08911+Q9WUI1+Q9Z1B7); test: Inhibition of LPS-induced p38 phosphorylation in ICR mouse primary peritoneal macrophages incubated for 2 hrs prior to LPS-challenge measured after 1 hr by Western blot analysis; summary of the method: as §1
[4] = system: Peritoneal macrophage cell; test: Antiinflammatory activity in ICR mouse primary peritoneal macrophages assessed as downregulation of LPS-induced TNF-alpha mRNA expression at 10 uM incubated for 2 hrs prior to LPS-challenge measured after 6 hrs by RT-qPCR analysis; assay type: functional, cell-based
Summary of the method: (§3)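 Macrophages pretreated 2 h with compound at 10 μM or vehicle, then LPS 0.5 μg/mL for 6 h. mRNA of TNF-α, IL-6, COX-2, IL-1β and IL-12 quantified by RT-qPCR, normalized to β-actin mRNA and expressed as ratio to DMSO. Mean ± SD of four to seven independent experiments.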

[5] = system: Peritoneal macrophage cell; test: Antiinflammatory activity in ICR mouse primary peritoneal macrophages assessed as downregulation of high glucose-induced IL6 mRNA expression at 10 uM incubated for 2 hrs prior to high glucose-challenge measured after 3 hrs by RT-qPCR analysis; assay type: functional, cell-based
Summary of the method: (§4)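 Peritoneal macrophages (1 × 10^6) pretreated with compound (10 μM) or DMSO for 2 h, then high glucose (25 mM) for 3 h. Low-glucose reference cells kept in RPMI-1640 with 5.5 mM glucose. TNF-α, IL-1β, IL-6 and IL-12 mRNA measured by RT-qPCR on whole-cell RNA. Mean ± SEM, three independent experiments run in duplicate.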

Mus musculus [6] = species on record: Mus musculus; test: Inhibition of JNK-induced NfkappaB p65 subunit translocation from cytoplasm to nucleus in LPS-stimulated ICR mouse primary peritoneal macrophages at 10 uM incubated for 2 hrs prior to LPS-challenge measured after 1 hr by fluorescence microscopy
Summary of the method: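 Macrophages pretreated with DMSO or 10 μM compound for 2 h, stimulated with LPS 0.5 μg/mL for 1 h. Stained with anti-p65 and Cy3-conjugated secondary antibody, nuclei with DAPI. Imaged at 200× by fluorescence microscopy with red/blue overlay. Five independent experiments.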

Mus musculus [7] = test: Antiinflammatory activity against LPS-induced inflammation in C57BL/6 mouse assessed as survival at 15 mg/kg, iv administered 15 mins prior to LPS-challenge after 7 days relative to vehicle treated control; assay type: functional
Summary of the method: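 Male B6 mice, 18−22 g, acclimatized ≥7 days. Compound at 2 mg/mL in macrogol 15 hydroxystearate solubilizer (5−10% final) with or without MCT (0.5−2% final), 200 μL iv at 15 mg/kg, 15 min before iv LPS 20 mg/kg. Vehicle controls got 10% solubilizer/2% MCT. Survival and body weight recorded every 12 h for 7 days; n = 10 per group.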

Mus musculus [8] = species on record: Mus musculus; test: Inhibition of LPS-induced ERK phosphorylation in ICR mouse primary peritoneal macrophages incubated for 2 hrs prior to LPS-challenge measured after 1 hr by Western blot analysis; summary of the method: as §1
Mus musculus [9] = species on record: Mus musculus; test: Inhibition of JNK-induced IkappaBalpha degradation in LPS-stimulated ICR mouse primary peritoneal macrophages incubated for 2 hrs prior to LPS-challenge measured after 30 mins by Western blot analysis
Summary of the method: (§5)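 Peritoneal macrophages pretreated with DMSO or compound (2.5, 5, 10 or 20 μM) for 2 h, then LPS 0.5 μg/mL for 30 min. Western blot of 40 μg lysate on 10% SDS-PAGE for IκBα (actin loading control) and p-JNK (JNK control); optical density normalized as percent of control. Mean ± SEM, three independent experiments.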

[10] = biological target: T1, MAP kinase p38 (Mus musculus); test: Inhibition of LPS-induced p38 phosphorylation in ICR mouse primary peritoneal macrophages at 20 uM incubated for 2 hrs prior to LPS-challenge measured after 1 hr by Western blot analysis; summary of the method: as §1
Mus musculus [11] = species on record: Mus musculus; test: Inhibition of LPS-induced ERK phosphorylation in ICR mouse primary peritoneal macrophages at 20 uM incubated for 2 hrs prior to LPS-challenge measured after 1 hr by Western blot analysis; summary of the method: as §1
[12] = system: Peritoneal macrophage cell; test: Antiinflammatory activity in ICR mouse primary peritoneal macrophages assessed as downregulation of LPS-induced IL-12 mRNA expression at 10 uM incubated for 2 hrs prior to LPS-challenge measured after 6 hrs by RT-qPCR analysis; assay type: functional, cell-based; summary of the method: as §3
[13] = system: Peritoneal macrophage cell; test: Antiinflammatory activity in ICR mouse primary peritoneal macrophages assessed as downregulation of LPS-induced IL-1beta mRNA expression at 10 uM incubated for 2 hrs prior to LPS-challenge measured after 6 hrs by RT-qPCR analysis; assay type: functional, cell-based; summary of the method: as §3
[14] = system: Peritoneal macrophage cell; test: Antiinflammatory activity in ICR mouse primary peritoneal macrophages assessed as downregulation of high glucose-induced IL12 mRNA expression at 10 uM incubated for 2 hrs prior to high glucose-challenge measured after 3 hrs by RT-qPCR analysis; assay type: functional, cell-based; summary of the method: as §4
[15] = system: Peritoneal macrophage cell; test: Antiinflammatory activity in ICR mouse primary peritoneal macrophages assessed as downregulation of high glucose-induced TNFalpha mRNA expression at 10 uM incubated for 2 hrs prior to high glucose-challenge measured after 3 hrs by RT-qPCR analysis; assay type: functional, cell-based; summary of the method: as §4
[16] = system: Peritoneal macrophage cell; test: Antiinflammatory activity in ICR mouse primary peritoneal macrophages assessed as downregulation of LPS-induced COX-2 mRNA expression at 10 uM incubated for 2 hrs prior to LPS-challenge measured after 6 hrs by RT-qPCR analysis; assay type: functional, cell-based; summary of the method: as §3
Mus musculus [17] = test: Toxicity in C57BL/6 mouse assessed as weight loss at 15 mg/kg, iv up to 60 hrs; assay type: organism-based; parameters: dose 15 mg/kg, route intravenous; details: in vivo; summary of the method: as §2
[18] = system: Peritoneal macrophage cell; test: Antiinflammatory activity in ICR mouse primary peritoneal macrophages assessed as downregulation of LPS-induced IL-6 mRNA expression at 10 uM incubated for 2 hrs prior to LPS-challenge measured after 6 hrs by RT-qPCR analysis; assay type: functional, cell-based; summary of the method: as §3
[19] = system: Peritoneal macrophage cell; test: Antiinflammatory activity in ICR mouse primary peritoneal macrophages assessed as downregulation of high glucose-induced IL1beta mRNA expression at 10 uM incubated for 2 hrs prior to high glucose-challenge measured after 3 hrs by RT-qPCR analysis; assay type: functional, cell-based; summary of the method: as §4
RAW264.7 [20] = test: Antiinflammatory activity in mouse RAW264.7 cells assessed as inhibition of LPS-induced TNFalpha production incubated for 2 hrs prior to LPS-challenge measured after 22 hrs by ELISA; assay type: functional, cell-based
Summary of the method: (§6)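 RAW264.7 cells grown in DMEM with 10% FBS at 37 °C, 5% CO2, plated at 1.2 × 10^6/plate overnight. Compound pretreatment 2 h (screen at 10 μM; dose-response at 2.5, 5.0, 10 μM), then LPS 0.5 μg/mL for 22 h. Medium TNF-α or IL-6 measured by ELISA, normalized to cell protein, expressed as % of LPS control; IC50 derived from dose series.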

[21] = biological target: T1, MAP kinase p38 (Mus musculus); test: Inhibition of LPS-induced p38 phosphorylation in ICR mouse primary peritoneal macrophages at 10 uM incubated for 2 hrs prior to LPS-challenge measured after 1 hr by Western blot analysis; summary of the method: as §1
Mus musculus [22] = species on record: Mus musculus; test: Inhibition of LPS-induced JNK phosphorylation in ICR mouse primary peritoneal macrophages incubated for 2 hrs prior to LPS-challenge measured after 30 mins by Western blot analysis; summary of the method: as §5
RAW264.7 [23] = test: Antiinflammatory activity in mouse RAW264.7 cells assessed as inhibition of LPS-induced IL6 production incubated for 2 hrs prior to LPS-challenge measured after 22 hrs by ELISA; assay type: functional, cell-based; summary of the method: as §6
RAW264.7 [24] = test: Antiinflammatory activity in mouse RAW264.7 cells assessed as inhibition of LPS-induced TNFalpha production at 10 uM incubated for 2 hrs prior to LPS-challenge measured after 22 hrs by ELISA; assay type: functional, cell-based; summary of the method: as §6
RAW264.7 [25] = test: Antiinflammatory activity in mouse RAW264.7 cells assessed as inhibition of LPS-induced IL6 production at 10 uM incubated for 2 hrs prior to LPS-challenge measured after 22 hrs by ELISA; assay type: functional, cell-based; summary of the method: as §6
RAW264.7 [26] = test: Antiinflammatory activity in mouse RAW264.7 cells assessed as inhibition of LPS-induced TNFalpha production at 10 uM incubated for 2 hrs prior to LPS-challenge measured after 22 hrs by ELISA relative to control; assay type: functional; summary of the method: as §6
RAW264.7 [27] = test: Antiinflammatory activity in mouse RAW264.7 cells assessed as inhibition of LPS-induced IL6 production at 10 uM incubated for 2 hrs prior to LPS-challenge measured after 22 hrs by ELISA relative to control; assay type: functional; summary of the method: as §6

Structure (SMILES) | inhibition (Mus musculus [1]) | Activity [4] | Activity [5] | Activity [12] | Activity [13] | Activity [14] | Activity [15] | Activity [16] | Activity [18] | Activity [19] | IC50 (RAW264.7 [20]) [µM] | inhibition (RAW264.7 [20]) | inhibition [21] | IC50 (RAW264.7 [23]) [µM] | inhibition (RAW264.7 [23]) | inhibition (RAW264.7 [24]) | inhibition (RAW264.7 [25]) | further results
COc1ccc(C(=O)/C=C/c2ccccc2Cl)cc1 | Active | Active | Active | Active | Active | Active | Active | Active | Active | Active | 7.32 | Dose-dependent effect | Active | 8.22 | Dose-dependent effect | – | – | Activity (Mus musculus [2]): Non-toxic; inhibition [3]: Dose-dependent effect; inhibition (Mus musculus [6]): Active; Activity (Mus musculus [7]): 70%; inhibition (Mus musculus [8]): Dose-dependent effect; inhibition (Mus musculus [9]): Dose-dependent effect; inhibition [10]: Active; inhibition (Mus musculus [11]): Active; Activity (Mus musculus [17]): Toxic; inhibition (Mus musculus [22]): Dose-dependent effect
COc1ccc(C(=O)/C=C/c2c(F)cccc2F)cc1 | Active | Active | Active | Active | Active | Active | Active | inactive | Active | Active | 8.42 | Dose-dependent effect | Active | 5.55 | Dose-dependent effect | – | – | Activity (Mus musculus [2]): Non-toxic; inhibition [3]: Dose-dependent effect; inhibition (Mus musculus [6]): Active; Activity (Mus musculus [7]): 80%; inhibition (Mus musculus [9]): Dose-dependent effect; inhibition [10]: Active; inhibition (Mus musculus [11]): Active; Activity (Mus musculus [17]): Toxic; inhibition (Mus musculus [22]): Dose-dependent effect
COc1ccc(/C=C/C(=O)c2ccc(OC)c(OC)c2)c(OC)c1 | Active | Active | Active | Active | Active | Active | Active | Active | Active | inactive | 2.76 | Dose-dependent effect | Active | 5.35 | Dose-dependent effect | Active | Active | –
COc1ccc(/C=C/C(=O)c2cc(OC)c(OC)c(OC)c2)c(OC)c1 | – | – | – | – | – | – | – | – | – | – | – | – | – | – | – | Active | Active | –
COc1cc(C(=O)/C=C/c2ccc(N(C)C)cc2)cc(OC)c1OC | Active | Active | inactive | Active | inactive | Active | Active | inactive | Active | Active | 2.9 | Dose-dependent effect | Active | 6.88 | Dose-dependent effect | Active | Active | inhibition at 10 µM (RAW264.7 [26]): 61.2%; inhibition at 10 µM (RAW264.7 [27]): 73.4%
COc1ccc(C(=O)/C=C/c2ccc(O)c(OC)c2)cc1 | Active | Active | Active | Active | Active | Active | Active | Active | Active | Active | – | Dose-dependent effect | Active | > 10 | Dose-dependent effect | Active | Active | –
COc1ccc(C(=O)/C=C/c2ccccc2Cl)cc1OC | – | – | – | – | – | – | – | – | – | – | – | – | – | – | – | Active | Active | –
COc1cc(/C=C/C(=O)CC(=O)/C=C/c2ccc(O)c(OC)c2)ccc1O | – | – | – | – | – | – | – | – | – | – | – | – | – | – | – | Active | Active | –
COc1ccc(C(=O)/C=C/c2cccc(OC)c2OC)cc1 | – | – | – | – | – | – | – | – | – | – | – | – | – | – | – | Active | Active | –
